Screening data: PubChem, several laboratories
ERa coact pot: enhances coactivator binding to human estrogen receptor alpha. P03372. TR-FRET ERalpha-LBD/SRC-Cy5 coactivator binding, 2 h; 100 = basal binding, no effect. coactivator binding (% of control), % at 25.6 µM. actives 1.3% (n = 86,000). AID 639; in the data active = activity above about 200%;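 note: binding measured in presence of low estradiol as agonist stimulus; 0% = peptide alone without receptor and 100% = receptor with peptide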
H69AR inhibit: blocks growth of human H69AR lung tumor cells. H69AR lung tumor viability, ATP luminescence, 72 h; hits give low values. viability, % at 10 µM. actives 6% (n = 85,000);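 active = viability at or below 40%; inactive = viability above 40%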;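 note: multidrug resistant small cell line overexpressing MRP-1 efflux transporter; 100% = mean luminescence of untreated control wells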
HUVEC inhibit: human endothelial cell proliferation inhibition; HUVEC proliferation, CellTiter-Glo luminescence, 72 h; hits give low values; viability, % at 10 µM (by protocol); actives 1.1% (n = 86,000); AID 648;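 active = viability at or below 30%; inactive = viability above 30%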;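 note: 100% = median luminescence of DMSO-only cell control wells on each plate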
Lung fibro prol: blocks proliferation of human lung fibroblasts. LL 47 human lung fibroblast viability, ATP luminescence; hits give low values. viability, % at 10 µM. actives 1.1% (n = 85,000). AID 719;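 active = viability at or below 50% in the single dose screen; inactive = viability above 50%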;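 note: compound exposure lasted 72 h before the ATP readout; 100% = median luminescence of untreated cell-only wells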
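Material: human lung fibroblast line LL 47, low passage; Evaluation: viability percentage against median untreated-cell control; Buffer or medium: 15% FBS in IMEM; Incubation: 72 h compound exposure at 37 °C after overnight plating; Dosing: 0.1% DMSO in all compound wells; Measured by: CellTiter-Glo luminescence.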
ERb SRC1 inh: blocks coactivator binding to human estrogen receptor beta; Q92731; inhibition, % at 25.6 µM; actives 1.3% (n = 86,000); TR-FRET ER-beta LBD / SRC1-Cy5 peptide binding; receptor agonist-loaded with 1 µM estradiol; AID 633;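 active = compounds whose percent inhibition of the receptor-coactivator binding signal exceeds about 50% in the single-dose screen, limit read from the data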;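 note: 0% = receptor plus peptide wells without compound and 100% = peptide-only wells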
Target sequence (Q92731 whole entry, looked up, the tested form may be a part): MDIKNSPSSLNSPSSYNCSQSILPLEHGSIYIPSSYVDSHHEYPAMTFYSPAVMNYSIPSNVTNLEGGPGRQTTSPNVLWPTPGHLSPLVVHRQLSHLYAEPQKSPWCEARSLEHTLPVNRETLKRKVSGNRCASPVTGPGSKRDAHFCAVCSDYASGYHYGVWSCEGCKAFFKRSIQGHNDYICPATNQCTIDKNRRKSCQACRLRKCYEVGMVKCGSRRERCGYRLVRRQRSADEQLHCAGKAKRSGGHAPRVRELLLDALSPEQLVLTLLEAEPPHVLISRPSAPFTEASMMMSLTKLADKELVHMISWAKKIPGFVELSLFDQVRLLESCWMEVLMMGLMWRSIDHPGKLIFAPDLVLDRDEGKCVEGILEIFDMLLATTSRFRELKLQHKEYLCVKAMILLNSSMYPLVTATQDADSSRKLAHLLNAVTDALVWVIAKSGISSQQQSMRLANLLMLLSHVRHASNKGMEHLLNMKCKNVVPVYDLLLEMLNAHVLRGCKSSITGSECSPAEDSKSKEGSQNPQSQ
ERa coact inh: ER-alpha (human) coactivator binding inhibition | P03372 | actives 1.7% (n = 86,000) | inhibition, % at 25.6 µM | TR-FRET ER-alpha LBD / SRC-1 peptide, estradiol-bound | AID 629; in the data active = inhibition above about 50%;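 note: 0% = receptor plus peptide control and 100% = peptide only without receptor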
An asterisk follows results filed as active; . = not tested or not shown; [ ] = another dose, or the depositor's remark. Rows were chosen to be rich in hits. Some 9.2% of all compounds tested hit in one or more screens of this group.

SMILES	ERa coact pot	H69AR inhibit	HUVEC inhibit	Lung fibro prol	ERb SRC1 inh	ERa coact inh
CC(=O)Nc1ccc(N2C(C(C)=O)=NN(c3ccc(Cl)cc3)C2c2sccc2C)cc1 (configuration not stated)	73	38*	54	94	-4	-14
Cc1ccc(-n2ncc3c(=O)[nH]c(SCC(=O)N4CCC(C)CC4)nc32)cc1C	346*[fluorescence artefact?]	79	80	108	18	8
Cc1nn(Cc2ccccc2)c(C)c1NC(=O)CSc1nnc(-c2cc(Cl)ccc2O)n1C	58	50	101	88	47	53*
Cc1ccc(Nc2nc(N)nc(CN3CCN(Cc4ccc5c(c4)OCO5)CC3)n2)cc1	111	78	90	90	4	0
CNC(=O)c1[nH]cnc1C(=O)Nc1ccccc1C	96	100	101	107	9	-7
Cc1ccc2cc(CN(CC3CCCO3)C(=O)c3ccco3)c(=O)[nH]c2c1C (configuration not stated)	116	107	92	101	54*	-9
Cc1cc(C)c(C(=O)c2ccc(C(=O)NC(C)(C)C)cc2)c(C)c1	99	99	90	96	-5	4
CC(C)C(=O)Nc1nc(-c2ccccc2)ns1	98	96	99	110	1	5
O=C1CCNc2cc3ccccc3cc21	21	58	90	94	78*[fluorescence artefact?]	82*[fluorescence artefact?]
CCOc1ccccc1NC(=O)c1c(NC(=O)CNCc2ccco2)sc2c1CCC2	101	76	94	104	30	23
CCCN1C=CC(=C2C(=O)c3ccccc3C2=O)C=C1	96	63	49	82	2	4
N#Cc1c(NC(=O)CSc2nnc(-c3ccco3)n2-c2ccccc2)sc2c1CCC2	61	99	98	103	38	44
O=S(=O)(c1ccc(Cl)c(Cl)c1)c1snnc1-c1ccccc1	72	-0.2*	3.6*	4.8*	2	1
O=C(NCc1cccnc1)c1ccc(COc2cccc3ccccc23)o1	92	53	87	95	7	12
CCSc1ccc(NC(=O)c2cccnc2)cc1	94	33*	105	100	1	-9
Brc1ccc(-c2cn3c(n2)CCc2ccc4cccnc4c2-3)cc1	192	58	64	97	-6	-8
CCC(=O)N1c2ccccc2-c2nnc(SC)nc2OC1c1ccc(N(C)C)cc1 (configuration not stated)	98	76	92	103	-6	-5
CCc1nnc2sc(-c3ccc(NC(=O)c4ccc5c(c4)OCCO5)cc3)nn12	326*	92	86	106	-2	24
CCSc1nnc(NC(=O)C(CC)(C(F)(F)F)C(F)(F)F)s1	119	36*	73	95	-1	1
Cc1ccc(S(=O)(=O)/N=C(\CCl)N2CCOCC2)cc1	.	1.2*	77	59	.	.
O=C(COC(=O)Cc1ccc(S(=O)(=O)N2CCOCC2)s1)NCc1ccccc1	85	92	97	97	17	19
CCOC(=O)c1[nH]c(COC(=O)c2ccccc2NC(=O)c2ccco2)c(C(=O)OCC)c1C	95	8.5*	82	95	19	10
Cc1c(C(=O)N2CCOCC2)[nH]c2c1C(=O)CC(c1ccccc1Cl)C2 (configuration not stated)	91	22*	56	62	4	-15
Cn1c(=O)c(C(=O)Nc2cccnc2)c(O)c2ccccc21	108	12*	44	78	-2	-7
COc1ccc(NC(=O)c2cnc3ccccn3c2=O)cc1OC	101	78	102	101	-5	-7
COc1ccccc1OCC(=O)Sc1ccc(C)cc1	87	64	68	105	13	24
CCCCCCNC(=O)C(C(=O)OCC)C1CCCCC1 (configuration not stated)	106	74	105	106	-12	-1
COc1ccccc1N1CCN(C(=O)c2ccc(S(=O)(=O)N3CCCCCC3)cc2)CC1	101	89	87	95	3	-2
O=S(=O)(c1ccc(Nc2ccc(-c3ccc4c(c3)OCCO4)nn2)cc1)N1CCCC1	123	21*	16*	65	9	8
